Test results published in ChEMBL document CHEMBL3862036, “Biphenyl Pyridazinone Derivatives as Inhaled PDE4 Inhibitors: Structural Biology and Structure-Activity Relationships” (J Med Chem, 2016).

Tests used:
[1] = Inhibition of PDE4 in PBMC (unknown origin) assessed as reduction in LPS-induced TNFalpha production incubated for 24 hrs by ELISA; conditions: Homo sapiens
[2] = Inhibition of PDE4 in human whole blood assessed as reduction in LPS-induced TNFalpha production incubated for 24 hrs by ELISA; type: tissue-based
Summary of the method: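 Human whole blood was preincubated with LPS (final 1 μg/mL) for 10 min at 37 °C with rocking. 200 μL was added to wells holding increasing inhibitor concentrations in 100% DMSO. Plates were incubated 24 h at 37 °C under agitation, then placed on ice, diluted with PBS and centrifuged at 800g, 4 °C, for 15 min before TNF-α measurement.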

[3] = Drug metabolism in human liver S9 fraction assessed as glucuronidation in presence of PAPS and UDPGA incubated for 20 mins; type: ADME, subcellular; conditions: read-out: Drug metabolism
[4] = test system: Rattus norvegicus; test: Anti-inflammatory activity in Sprague-Dawley rat assessed as inhibition of LPS-induced neutrophilia at 10 to 1000 ug/kg, it administered as suspension with Penn-Century micro-sprayer aerosolizer dosed 1 hrs before LPS challenge and measured 5 hrs post dose; type: functional; conditions: inhaled or nasal
Summary of the method: (§1)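 Suspensions in PBS/0.2% Tween 80 were homogenized, with lower doses made by 1:10 dilutions. 0.2 mL was given intratracheally by MicroSprayer to isoflurane-anesthetized fasted male Sprague-Dawley rats (230–280 g). At 1 or 18 h, rats received nebulized LPS (30 mL of a 1:100 PBS dilution of 100 mg/10 mL stock) over 40 min. Four hours later, BAL neutrophils were counted by flow cytometry.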

[5] = test system: Rattus norvegicus; test: Anti-inflammatory activity in Sprague-Dawley rat assessed as inhibition of LPS-induced neutrophilia at 1000 ug/kg, it administered as suspension with Penn-Century micro-sprayer aerosolizer dosed 1 hrs before LPS challenge and measured 5 hrs post dose; type: functional; conditions: inhaled or nasal; summary of the method: as §1
[6] = test system: Rattus norvegicus; test: Anti-inflammatory activity in Sprague-Dawley rat assessed as inhibition of LPS-induced neutrophilia at 1000 ug/kg, it administered as suspension with Penn-Century micro-sprayer aerosolizer dosed 18 hrs before LPS challenge and measured 22 hrs post dose; type: functional; conditions: inhaled or nasal; summary of the method: as §1
[7] = target: T1, Adenosine receptor A1 (Homo sapiens, UniProt P30542); test: Antagonist activity at adenosine A1 receptor (unknown origin)
T1 sequence (P30542 whole entry): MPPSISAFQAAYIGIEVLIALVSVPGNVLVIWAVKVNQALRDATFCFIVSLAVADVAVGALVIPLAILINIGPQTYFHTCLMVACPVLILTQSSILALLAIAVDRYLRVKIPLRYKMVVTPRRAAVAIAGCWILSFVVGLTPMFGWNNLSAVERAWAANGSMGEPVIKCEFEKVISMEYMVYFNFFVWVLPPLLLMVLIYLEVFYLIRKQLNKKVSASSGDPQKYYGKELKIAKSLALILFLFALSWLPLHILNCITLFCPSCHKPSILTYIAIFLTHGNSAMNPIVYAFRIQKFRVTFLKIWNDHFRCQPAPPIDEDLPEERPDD

[8] = target: Adenosine receptor A2a (Homo sapiens, UniProt P29274); test: Antagonist activity at adenosine A2a receptor (unknown origin)
[9] = target: T2, Adenosine receptor A2b (Homo sapiens, UniProt P29275); test: Antagonist activity at adenosine A2b receptor (unknown origin)
T2 sequence (P29275 whole entry): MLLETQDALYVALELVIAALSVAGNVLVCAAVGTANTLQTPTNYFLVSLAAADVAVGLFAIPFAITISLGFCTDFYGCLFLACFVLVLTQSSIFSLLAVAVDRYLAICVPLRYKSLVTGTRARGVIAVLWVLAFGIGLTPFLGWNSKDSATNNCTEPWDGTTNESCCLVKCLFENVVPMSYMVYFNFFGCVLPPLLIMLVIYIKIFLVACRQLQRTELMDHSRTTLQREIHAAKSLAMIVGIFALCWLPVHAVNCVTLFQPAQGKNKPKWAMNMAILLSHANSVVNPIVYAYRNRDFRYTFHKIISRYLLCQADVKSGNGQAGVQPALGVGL

[10] = test system: Rattus norvegicus; test: Anti-inflammatory activity in Sprague-Dawley rat assessed as inhibition of LPS-induced neutrophilia at 25 ug/kg, it administered as suspension with Penn-Century micro-sprayer aerosolizer dosed 1 hrs before LPS challenge and measured 5 hrs post dose; type: functional; conditions: inhaled or nasal; summary of the method: as §1
[11] = test system: Rattus norvegicus; test: Anti-inflammatory activity in Sprague-Dawley rat assessed as inhibition of LPS-induced neutrophilia at 100 ug/kg, it administered as suspension with Penn-Century micro-sprayer aerosolizer dosed 1 hrs before LPS challenge and measured 5 hrs post dose; type: functional; conditions: inhaled or nasal; summary of the method: as §1
[12] = test system: Rattus norvegicus; test: Anti-inflammatory activity in Sprague-Dawley rat assessed as inhibition of LPS-induced neutrophilia at 100 ug/kg, it administered as suspension with Penn-Century micro-sprayer aerosolizer dosed 18 hrs before LPS challenge and measured 22 hrs post dose; type: functional; conditions: inhaled or nasal; summary of the method: as §1

Sequence of Adenosine receptor A2a (P29274 whole entry): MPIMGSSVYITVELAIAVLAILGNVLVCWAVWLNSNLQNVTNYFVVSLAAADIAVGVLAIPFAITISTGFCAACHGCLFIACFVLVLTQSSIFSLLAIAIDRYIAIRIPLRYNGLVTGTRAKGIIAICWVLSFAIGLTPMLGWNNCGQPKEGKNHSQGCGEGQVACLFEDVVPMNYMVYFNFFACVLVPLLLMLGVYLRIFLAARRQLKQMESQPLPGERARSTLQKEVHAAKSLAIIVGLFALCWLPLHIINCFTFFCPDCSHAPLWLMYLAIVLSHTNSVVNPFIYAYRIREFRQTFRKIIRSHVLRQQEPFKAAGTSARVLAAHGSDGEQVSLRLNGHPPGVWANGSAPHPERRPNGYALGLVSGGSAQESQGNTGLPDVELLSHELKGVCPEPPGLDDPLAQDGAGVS

IC50 [1] | IC50 [7] | IC50 [8] | IC50 [9] | Structure (SMILES) | inhibition in vivo at 0.025 mg/kg [10] | also measured
0.68 nM | 184 nM | > 1000 nM | > 1000 nM | CCn1nc(-c2cccc(-c3ccc(CC(=O)O)cc3)c2)cc(NC(=O)Nc2c(Cl)cncc2Cl)c1=O |  | IC50 [2]: 257 nM; metabolised at 20 min [3]: 32%; ED50 [4]: 0.149 mg/kg; inhibition in vivo at 1 mg/kg [5]: 80%; inhibition in vivo at 1 mg/kg [6]: 10%
4.9 nM | 28 nM | 59 nM | 459 nM | CCn1nc(-c2cccc(-c3cccc(CC(=O)NCCCCCCCN(C)CCO)c3)c2)cc(NC(=O)Nc2c(Cl)cncc2Cl)c1=O |  | IC50 [2]: 525 nM
3.7 nM |  |  |  | CCn1nc(-c2cccc(Br)c2)cc(NC(=O)Nc2c(Cl)cncc2Cl)c1=O |  | 
0.88 nM | 81 nM | > 1000 nM | > 1000 nM | CCn1nc(-c2cccc(-c3cc(OCC4CC4)cc(C(=O)NCCN4CCCCC4)c3)c2)cc(NC(=O)Nc2c(Cl)cncc2Cl)c1=O | 60% | 
26.3 nM |  |  |  | CCn1nc(-c2cccc(-c3ccc(F)c(C(=O)O)c3)c2)cc(NC(=O)Nc2c(Cl)cncc2Cl)c1=O |  | 
10.3 nM |  |  |  | CCn1nc(-c2cccc(-c3ccccc3C(=O)O)c2)cc(NC(=O)Nc2c(Cl)cncc2Cl)c1=O |  | 
0.19 nM | 2 nM | 5 nM |  | CCn1nc(-c2cccc(-c3cccc(C(=O)NCCC4CCCN4C)c3)c2)cc(NC(=O)Nc2c(Cl)cncc2Cl)c1=O (centres undefined) |  | IC50 [2]: 70 nM; inhibition in vivo at 0.1 mg/kg [11]: 70%; inhibition in vivo at 0.1 mg/kg [12]: 57%
0.31 nM | > 1000 nM | > 1000 nM | > 268 nM | CCn1nc(-c2cccc(-c3cc(C(=O)NCCO)cc(C(=O)NCCN4CCCCC4)c3)c2)cc(NC(=O)Nc2c(Cl)cncc2Cl)c1=O | 33% | 
0.35 nM | > 1000 nM | > 1000 nM | 95 nM | CCn1nc(-c2cccc(-c3cc(C(=O)NCCN4CCCCC4)cc(C(=O)NC4CC4)c3)c2)cc(NC(=O)Nc2c(Cl)cncc2Cl)c1=O | 25% | 
0.2 nM |  |  |  | CCn1nc(-c2cccc(-c3ccc(C(N)=O)cc3)c2)cc(NC(=O)Nc2c(Cl)cncc2Cl)c1=O |  | IC50 [2]: 120 nM
6.6 nM |  |  |  | CCn1nc(-c2cccc(-c3cc(C(=O)O)ccc3F)c2)cc(NC(=O)Nc2c(Cl)cncc2Cl)c1=O |  | 
11.6 nM |  |  |  | CCn1nc(-c2cccc(-c3cncc(C(=O)O)c3)c2)cc(NC(=O)Nc2c(Cl)cncc2Cl)c1=O |  | metabolised at 20 min [3]: 35%
0.3 nM | 399 nM | > 1000 nM | 146 nM | CCn1nc(-c2cccc(-c3cc(C(=O)NCC[C@H]4CCCN4C)cc(C(=O)NC4CC4)c3)c2)cc(NC(=O)Nc2c(Cl)cncc2Cl)c1=O | 42% | inhibition in vivo at 0.1 mg/kg [12]: 37%
0.24 nM | 59 nM | > 1000 nM | > 1000 nM | CCOc1cc(C(=O)NC2CC2)cc(-c2cccc(-c3cc(NC(=O)Nc4c(Cl)cncc4Cl)c(=O)n(CC)n3)c2)c1 | 26% | 
